Assay results taken from ChEMBL document CHEMBL4513216, “Probing the Open Global Health Chemical Diversity Library for Multistage-Active Starting Points for Next-Generation Antimalarials” (ACS Infect Dis, 2020).

Assay: Toxicity liver stage against HepG2, at 10uM
Type: cell-based
Parameters: test concentration 10 uM, cell line HepG2-A16-CD81EGFP
Details: human, HepG2-A16-CD81EGFP cells; read-out: INHIBITION
In short: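 Uninfected HepG2-A16-CD81EGFP cells, 3 × 10^3 per well, 1536-well, plated on prespotted compound at 10 μM final, parasite-free screening media added to match infected plates; puromycin 10 μM positive, DMSO 0.5% negative; run in parallel with 48 h PbLuc assay at 37 °C, 5% CO2; viability by CellTiter-Glo luminescence, normalized to controls.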

## CC(=O)N1CCN(C(=O)C[C@@H]2C[C@@H](C(C)C)[C@H](CC#N)C=C2C)CC1
  cytotoxicity at 10 µM: -1.01%

## O=C(NC[C@H]1O[C@H](Cc2cc(-c3ccccn3)on2)CC[C@@H]1O)C1CC1
  cytotoxicity at 10 µM: -2.69%

## O=C(O)c1cn(-c2ccccn2)c(=O)c2ccccc12
  cytotoxicity at 10 µM: 0.847%

## CC[C@@H](C)[C@H](NC(=O)NC1CCS(=O)(=O)C1)C(=O)NCc1ccncc1 (stereo not given in full)
  cytotoxicity at 10 µM: -2.56%

## COc1ccc(C(=O)CNC(=O)c2nc(Cl)sc2C(C)C)cc1
  cytotoxicity at 10 µM: -3.15%

## O=S(=O)(NCC1(c2cccs2)CCCC1)c1cccnc1
  cytotoxicity at 10 µM: -2.56%

## COc1ccc(CN2C[C@@H]3CN(C(=O)[C@H]4CCCO4)C[C@@H]3C2=O)cc1
  cytotoxicity at 10 µM: -0.0368%

## CC1c2ncc(COCC3CCOCC3)n2CCN1S(C)(=O)=O (stereo not given)
  cytotoxicity at 10 µM: 3.11%

## O=C(c1cccnc1)N1CCc2onc(CN3CCCC3)c2C1
  cytotoxicity at 10 µM: 4.86%

## CN(C)C(=O)N1CC2(CCN(S(C)(=O)=O)CC2)c2ccccc21
  cytotoxicity at 10 µM: -121%

## Cc1nc(N(C)C)nc2c1COCC21CCN(C(=O)NCC(C)C)C1 (stereo not given)
  cytotoxicity at 10 µM: 7.63%

## COCC1CN(C(=O)c2ccnnc2)Cc2ncnn2C1 (stereo not given)
  cytotoxicity at 10 µM: -4.24%

## COc1ncccc1C(=O)N1CC[C@H]2C[C@@H](c3ccncn3)O[C@@H]2C1
  cytotoxicity at 10 µM: -2.24%

## Cc1nc(N2CCCC2)nc2c1CCN(C(=O)C1CCCCC1)CC2
  cytotoxicity at 10 µM: 3.16%

## CC(C)Oc1ccccc1C1CC(=O)Nc2nc(N3CCOCC3)sc21 (stereo not given)
  cytotoxicity at 10 µM: 14.3%

## CC(C)(C)C(=O)N1CCCc2c(cnn2-c2ccccc2)C1
  cytotoxicity at 10 µM: 7.15%

## CC(C)NC(=O)Nc1ncc(-c2cccnc2)s1
  cytotoxicity at 10 µM: 7.05%

## COCC(=O)N1CC(c2n[nH]cc2C)C1
  cytotoxicity at 10 µM: -2.76%

## O=C(NCC1(O)COCCN(Cc2ccc(O)cc2)C1)c1cnccn1 (stereo not given)
  cytotoxicity at 10 µM: -12.8%

## CCC(Nc1ncccn1)c1ccc(OC)cc1 (stereo not given)
  cytotoxicity at 10 µM: -12.6%

## COc1ccc(C2(c3nc(-c4cccnc4)no3)CCOCC2)cc1
  cytotoxicity at 10 µM: 13.9%

## Cc1c(C[S+](C)[O-])cccc1NC(=O)c1cc(Cl)ccn1 (stereo not given)
  cytotoxicity at 10 µM: 9.41%

## COc1ncccc1NC(=O)c1[nH]nc(C(C)C)c1Br
  cytotoxicity at 10 µM: 17.1%

## Cn1ccnc1C(O)(CCNCc1ccc(Cl)o1)C(F)(F)F (stereo not given)
  cytotoxicity at 10 µM: 4.91%

## CC(C)(C)c1noc(CCC(=O)N(CC2CCOC2)C2CC2)n1 (stereo not given)
  cytotoxicity at 10 µM: 2.66%

## CCCN(Cc1cnn(C)c1)S(=O)(=O)c1cccc(F)c1C#N
  cytotoxicity at 10 µM: -9.04%

## CC(C)c1nnc2n1CCN(Cc1ccc3c(c1)OCCO3)C2
  cytotoxicity at 10 µM: -0.234%

## COC(=O)c1ccc(NC(=O)NC2CCc3[nH]ncc3C2)cc1 (stereo not given)
  cytotoxicity at 10 µM: -11.2%

## COc1nc(N2CCC(CC(N)=O)CC2)ncc1Br
  cytotoxicity at 10 µM: 2.99%

## CCOC(=O)C1(O)CCN(C(=O)Nc2cccc(CC)c2)CC1
  cytotoxicity at 10 µM: -140%

## COC(=O)c1ccoc1CN(C)CC(=O)NC1CC1
  cytotoxicity at 10 µM: -1.96%

## CC(C)Cn1cc(NC(=O)c2cccc(N(C)C)c2)cn1
  cytotoxicity at 10 µM: 11.8%

## NC(=O)CC1CCN(c2ncnc3cccc(F)c23)CC1
  cytotoxicity at 10 µM: 3.39%

## CC(=O)Nc1ccc(CNC(C)c2c(C)nn(C)c2C)cc1 (stereo not given)
  cytotoxicity at 10 µM: 13%

## COC(=O)C(C)(C)NC(=O)c1cc2sc(N(C)C)nc2s1
  cytotoxicity at 10 µM: -20.5%

## CC(=O)N1CCN(c2nc3c(cnn3C(C)(C)C)c(=O)[nH]2)CC1
  cytotoxicity at 10 µM: -17.9%

## COc1ccc(CNC(Cn2cncn2)c2ccccc2)cc1O (stereo not given)
  cytotoxicity at 10 µM: -6.74%

## COC(=O)CNc1cc(C(=O)NCC(F)(F)F)cc(F)c1C
  cytotoxicity at 10 µM: 6.05%

## O=C(NCc1ccccc1CN1CCCCCC1)Nc1nncs1
  cytotoxicity at 10 µM: 4.22%

## Cc1ncsc1CNc1ccn(Cc2ccccc2)n1
  cytotoxicity at 10 µM: 9.58%

## CC(C)(C)n1cc(NC(=O)C2CN(Cc3ccccc3)CCO2)cn1 (stereo not given)
  cytotoxicity at 10 µM: 0.935%

## CC(C)c1noc(CNC2CCCN(Cc3noc(C4CC4)n3)C2)n1 (stereo not given)
  cytotoxicity at 10 µM: -3.19%

## CCc1nnc2n1CCN(Cc1csc(-c3ccccc3F)n1)C2
  cytotoxicity at 10 µM: -4.49%

## Cn1cc(-c2csc(N3CCSCC3)n2)cn1
  cytotoxicity at 10 µM: -1.31%

## N#Cc1ccccc1C(=O)Nc1cccc(CN2CCC(CO)CC2)c1
  cytotoxicity at 10 µM: -140%

## O=C(CN1CCCC(Cn2cncn2)C1)Nc1cccnc1 (stereo not given)
  cytotoxicity at 10 µM: 2.01%

## CN(C)C(CNC(=O)c1cccc(C(N)=O)c1)c1ccccc1Cl (stereo not given)
  cytotoxicity at 10 µM: -4.83%

## OCC1CCCN1c1cc(NCc2ccccn2)ncn1 (stereo not given)
  cytotoxicity at 10 µM: -8.01%

## Cc1cnn(CC2CCCN2C(=O)Cn2nc(C)c(Cl)c2C)c1 (stereo not given)
  cytotoxicity at 10 µM: -11.3%

## CN(CC(F)(F)F)C(=O)c1ccc(F)c(NS(C)(=O)=O)c1
  cytotoxicity at 10 µM: -2.05%

## Cc1ccc(C(C)(O)CNC(=O)c2sccc2OC(F)F)o1 (stereo not given)
  cytotoxicity at 10 µM: -1.34%

## O=C(NCC1CCS(=O)(=O)C1)Nc1ccccn1 (stereo not given)
  cytotoxicity at 10 µM: 1.54%

## CC1CN(c2ccc(CNC(=O)NCCO)cn2)CCO1 (stereo not given)
  cytotoxicity at 10 µM: 6.15%

## CC(C(=O)NCC1(c2cccc(Br)c2)CCC1)S(C)(=O)=O (stereo not given)
  cytotoxicity at 10 µM: 6.88%

## O=C(CN1CCc2sccc2C1)Nc1nccs1
  cytotoxicity at 10 µM: 5.31%
